Source: ChEMBL document CHEMBL4828738, “Design, synthesis and evaluation of novel 5-phenylthiophene derivatives as potent fungicidal of Candida albicans and antifungal reagents of fluconazole-resistant fungi” (Eur J Med Chem, 2021)
Converted amounts (≈) assume the structure as drawn.

Legend:
[1] = biological target: CYP2D6 (Homo sapiens, UniProt P10635); assay: Inhibition of CYP2D6 in human liver Microsome using dextromethorphan as substrate preincubated for 10 mins followed by NADPH addition and further incubated for 10 mins as substrate by LC-MS/MS analysis relative to control; settings: liver microsomes, probe dextromethorphan
[2] = system: Candida albicans; assay: Anti-biofilm activity in Candida albicans CPCC400616 assessed as inhibition of biofilm formation incubated for 6 hrs by XTT assay; format: functional
Procedure, shortened: (§1)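 C. albicans CPCC400616 suspension placed in wells at 37 °C. Non-adherent cells and medium were removed at 3, 6, 18 or 24 h and wells washed with PBS. Compounds were added at a range of concentrations in fresh RPMI 1640 and incubated a further 24 h at 37 °C. Biofilm metabolic activity was read by XTT reduction.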

[3] = system: Cryptococcus neoformans; assay: Antifungal activity against Cryptococcus neoformans CGMCC2.3161 assessed as fungal growth inhibition by CLSI protocol based method; format: functional
[4] = system: Candida albicans; assay: Anti-biofilm activity in Candida albicans CPCC400616 assessed as inhibition of biofilm formation incubated for 18 hrs by XTT assay; format: functional; procedure, shortened: as §1
[5] = system: A549; assay: Cytotoxicity against human A549 cells assessed as reduction in cell viability measured after 96 hrs by MTT assay; format: ADME, cell-based; settings: A549, 96 h
[6] = system: Candida parapsilosis; assay: Antifungal activity against Candida parapsilosis GIM2.190 assessed as fungal growth inhibition by CLSI protocol based method; format: functional; settings: Lodderomyces parapsilosis
[7] = system: Candida albicans; assay: Antifungal activity against Candida albicans ATCC SC5314 assessed as fungal growth inhibition by CLSI protocol based method; format: functional
[8] = system: Candida albicans; assay: Fungicidal activity against Candida albicans ATCC SC5314 assessed as inhibition of visible fungal growth measured after 48 hrs; format: functional
[9] = system: Nakaseomyces glabratus; assay: Antifungal activity against Candida glabrata assessed as fungal growth inhibition by CLSI protocol based method; format: functional
[10] = system: MCF7; assay: Cytotoxicity against human MCF7 cells assessed as reduction in cell viability measured after 96 hrs by MTT assay; format: ADME, cell-based; settings: MCF7, 96 h
[11] = system: THLE-2; assay: Cytotoxicity against human THLE-2 cells assessed as reduction in cell viability measured after 96 hrs by MTT assay; format: ADME, cell-based; settings: THLE-2, 96 h
[12] = system: Candida albicans; assay: Antifungal activity against Candida albicans CPCC400616 assessed as fungal growth inhibition by CLSI protocol based method; format: functional
[13] = system: Candida tropicalis; assay: Antifungal activity against Candida tropicalis CGMCC 2.3739 assessed as fungal growth inhibition by CLSI protocol based method; format: functional
[14] = system: Pichia kudriavzevii; assay: Antifungal activity against Candida krusei GIM2.1 assessed as fungal growth inhibition by CLSI protocol based method; format: functional
[15] = system: Candida albicans; assay: Anti-biofilm activity in Candida albicans CPCC400616 assessed as inhibition of biofilm formation incubated for 3 hrs by XTT assay; format: functional; procedure, shortened: as §1
[16] = system: Candida albicans; assay: Anti-biofilm activity in Candida albicans CPCC400616 assessed as inhibition of biofilm formation incubated for 24 hrs by XTT assay; format: functional; procedure, shortened: as §1
[17] = biological target: CYP2C9 (Homo sapiens, UniProt P11712); assay: Inhibition of CYP2C9 in human liver Microsome using diclofenac as substrate preincubated for 10 mins followed by NADPH addition and further incubated for 10 mins as substrate by LC-MS/MS analysis relative to control; settings: liver microsomes, probe diclofenac
[18] = Metabolic stability in human plasma assessed as half life after 60 mins by LC-MS/MS analysis; format: ADME, cell-free
[19] = Metabolic stability in human plasma assessed as parent compound remaining after 120 mins by LC-MS/MS analysis; format: ADME, cell-free; settings: read-out: Stability
[20] = system: Candida albicans; assay: Antifungal activity against fluconazole-resistant Candida albicans 901 assessed as fungal growth inhibition by CLSI protocol based method
[21] = system: Candida albicans; assay: Antifungal activity against fluconazole-resistant Candida albicans 100 assessed as fungal growth inhibition by CLSI protocol based method
[22] = Metabolic stability in human plasma assessed as parent compound remaining after 60 mins by LC-MS/MS analysis; format: ADME, cell-free; settings: read-out: Stability
[23] = system: Candida albicans; assay: Antifungal activity against fluconazole-resistant Candida albicans 311 assessed as fungal growth inhibition by CLSI protocol based method
[24] = system: Candida albicans; assay: Antifungal activity against fluconazole-resistant Candida albicans 632 assessed as fungal growth inhibition by CLSI protocol based method
[25] = system: Candida albicans; assay: Antifungal activity against fluconazole-resistant Candida albicans 904 assessed as fungal growth inhibition by CLSI protocol based method
[26] = system: Candida albicans; assay: Antifungal activity against fluconazole-resistant Candida albicans 103 assessed as fungal growth inhibition by CLSI protocol based method
[27] = biological target: T1, Lanosterol 14-alpha demethylase (Candida albicans (strain SC5314 / ATCC MYA-2876) (Yeast), UniProt P10613); assay: Inhibition of CYP51 in Candida albicans assessed as Eburicol level at 0.25 ug/ml measured after 18 hrs by GC-MS analysis relative to control; design: scale not given: the % may be the effect or the level left; settings: at 0.25 µg/mL
[28] = biological target: T1, Lanosterol 14-alpha demethylase; assay: Inhibition of CYP51 in Candida albicans assessed as lanosterol level at 0.25 ug/ml measured after 18 hrs by GC-MS analysis relative to control; design: scale not given: the % may be the effect or the level left; settings: at 0.25 µg/mL
[29] = biological target: T1, Lanosterol 14-alpha demethylase; assay: Inhibition of CYP51 in Candida albicans assessed as ergosterol level at 0.25 ug/ml after 18 hrs by GC-MS analysis (reference value: 96.93 %); design: scale not given: the % may be the effect or the level left; settings: at 0.25 µg/mL
[30] = biological target: T1, Lanosterol 14-alpha demethylase; assay: Inhibition of CYP51 in Candida albicans assessed as other sterols level at 0.25 ug/ml measured after 18 hrs by GC-MS analysis relative to control; design: scale not given: the % may be the effect or the level left; settings: at 0.25 µg/mL
[31] = biological target: T1, Lanosterol 14-alpha demethylase; assay: Inhibition of CYP51 in Candida albicans assessed as 14alpha-methylfecosterol level at 0.25 ug/ml measured after 18 hrs by GC-MS analysis relative to control; design: scale not given: the % may be the effect or the level left; settings: at 0.25 µg/mL
[32] = biological target: T1, Lanosterol 14-alpha demethylase; assay: Inhibition of CYP51 in Candida albicans assessed as Eburicol level at 0.015 ug/ml measured after 18 hrs by GC-MS analysis relative to control; design: scale not given: the % may be the effect or the level left; settings: at 0.015 µg/mL
[33] = biological target: T1, Lanosterol 14-alpha demethylase; assay: Inhibition of CYP51 in Candida albicans assessed as Ergosterol level at 0.015 ug/ml measured after 18 hrs by GC-MS analysis (reference value: 96.93 %); design: scale not given: the % may be the effect or the level left; settings: at 0.015 µg/mL
[34] = biological target: T1, Lanosterol 14-alpha demethylase; assay: Inhibition of CYP51 in Candida albicans assessed as 14alpha-methylfecosterol level at 0.015 ug/ml measured after 18 hrs by GC-MS analysis relative to control; design: scale not given: the % may be the effect or the level left; settings: at 0.015 µg/mL
[35] = system: Candida albicans; assay: Fungicidal activity in Candida albicans CPCC400616 assessed as reduction in viable colony formation measured after 24 hrs by time kill assay; format: functional, organism-based
[36] = system: Candida albicans; assay: Anti-biofilm activity in Candida albicans CPCC400616 assessed as inhibition of biofilm formation measured up to 24 hrs by XTT assay; format: functional, organism-based; settings: time hrs <=24
Procedure, shortened: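 C. albicans CPCC400616 suspension allowed to adhere in 96-well plates at 37 °C; non-adherent cells and medium removed after 3, 6, 18 or 24 h. Wells washed with PBS, compounds added at graded concentrations in fresh RPMI 1640, then incubated a further 24 h at 37 °C. Biofilm quantified semiquantitatively by XTT reduction. SMIC50 is the concentration inhibiting biofilm metabolic activity by 50%.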

[37] = biological target: T1, Lanosterol 14-alpha demethylase; assay: Inhibition of CYP51 in Candida albicans assessed as other sterols level at 0.015 ug/ml measured after 18 hrs by GC-MS analysis relative to control; design: scale not given: the % may be the effect or the level left; settings: at 0.015 µg/mL
[38] = system: Candida albicans; assay: Fungicidal activity in Candida albicans CPCC400616 assessed as reduction in viable colony formation measured within 16 hrs by time kill assay; format: functional; settings: time hrs <16
Procedure, shortened: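 Diluted samples were plated on PDA and incubated 24 h at 35 °C. CFU were counted and log10 CFU/mL was plotted against time. Detection limit was 100 CFU/mL. Run in triplicate.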

[39] = biological target: T1, Lanosterol 14-alpha demethylase; assay: Inhibition of CYP51 in Candida albicans assessed as lanosterol level at 0.015 ug/ml measured after 18 hrs by GC-MS analysis relative to control; design: scale not given: the % may be the effect or the level left; settings: at 0.015 µg/mL

T1 sequence (P10613 whole entry): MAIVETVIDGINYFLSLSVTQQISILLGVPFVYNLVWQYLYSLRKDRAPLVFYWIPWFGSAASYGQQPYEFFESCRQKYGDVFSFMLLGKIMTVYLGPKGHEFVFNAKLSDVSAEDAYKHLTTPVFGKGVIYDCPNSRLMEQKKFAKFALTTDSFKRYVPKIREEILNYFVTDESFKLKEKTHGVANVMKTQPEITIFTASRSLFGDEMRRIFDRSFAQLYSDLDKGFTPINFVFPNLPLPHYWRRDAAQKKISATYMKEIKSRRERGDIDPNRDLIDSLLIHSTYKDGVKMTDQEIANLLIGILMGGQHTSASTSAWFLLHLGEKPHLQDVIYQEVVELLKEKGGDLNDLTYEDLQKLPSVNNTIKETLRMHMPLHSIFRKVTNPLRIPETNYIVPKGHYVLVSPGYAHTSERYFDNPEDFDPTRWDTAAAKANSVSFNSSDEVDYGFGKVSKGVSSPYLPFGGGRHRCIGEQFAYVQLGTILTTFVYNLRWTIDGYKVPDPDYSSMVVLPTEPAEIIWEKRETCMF
CYP2D6, sequence (P10635 whole entry): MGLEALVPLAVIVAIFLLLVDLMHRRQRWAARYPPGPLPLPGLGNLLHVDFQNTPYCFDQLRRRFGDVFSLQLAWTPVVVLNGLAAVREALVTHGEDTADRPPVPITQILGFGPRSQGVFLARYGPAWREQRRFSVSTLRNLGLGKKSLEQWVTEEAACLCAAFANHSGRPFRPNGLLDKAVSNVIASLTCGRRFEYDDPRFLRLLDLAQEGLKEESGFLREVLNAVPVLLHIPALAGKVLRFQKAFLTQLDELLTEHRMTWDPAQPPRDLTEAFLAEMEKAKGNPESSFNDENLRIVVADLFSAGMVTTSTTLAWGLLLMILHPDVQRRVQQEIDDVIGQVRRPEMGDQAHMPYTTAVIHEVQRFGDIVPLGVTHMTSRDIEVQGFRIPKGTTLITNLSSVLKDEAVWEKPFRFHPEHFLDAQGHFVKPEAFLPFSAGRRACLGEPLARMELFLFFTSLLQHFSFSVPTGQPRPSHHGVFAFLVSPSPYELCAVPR
CYP2C9, sequence (P11712 whole entry): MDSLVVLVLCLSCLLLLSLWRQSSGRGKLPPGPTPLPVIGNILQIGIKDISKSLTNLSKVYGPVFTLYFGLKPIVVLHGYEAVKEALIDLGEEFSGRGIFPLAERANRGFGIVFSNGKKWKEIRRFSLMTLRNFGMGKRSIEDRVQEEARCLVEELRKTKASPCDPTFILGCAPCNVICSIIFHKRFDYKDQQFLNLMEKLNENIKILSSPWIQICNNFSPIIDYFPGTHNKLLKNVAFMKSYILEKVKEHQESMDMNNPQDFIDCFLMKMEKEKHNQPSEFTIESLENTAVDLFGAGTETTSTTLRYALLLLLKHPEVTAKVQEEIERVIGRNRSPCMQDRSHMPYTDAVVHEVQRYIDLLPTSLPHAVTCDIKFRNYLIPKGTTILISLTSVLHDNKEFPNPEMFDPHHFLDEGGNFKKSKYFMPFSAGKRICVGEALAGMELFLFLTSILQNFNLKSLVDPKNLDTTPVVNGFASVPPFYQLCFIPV

Structure (SMILES)	MBIC50 [2] [µg/mL]	MIC [3] [mg/L]	MBIC50 [4] [µg/mL]	IC50 [5] [µM]	MIC [6] [mg/L]	MIC [7] [mg/L]	MFC [8] [mg/L]	MIC [9] [mg/L]	IC50 [10] [µM]	IC50 [11] [µM]	MIC [12] [mg/L]	MIC [13] [mg/L]	MIC [14] [mg/L]	MBIC50 [15] [µg/mL]	MBIC50 [16] [µg/mL]	MIC [20] [mg/L]	MIC [21] [mg/L]	MIC [23] [mg/L]	MIC [24] [mg/L]	MIC [25] [mg/L]	further results
C=C[C@H]1C[N@@]2CC[C@H]1C[C@@H]2[C@@H](O)c1ccnc2ccc(OC)cc12 [QUINIDINE]																					inhibition at 10 min [1]: 96.2%
CCC(C)n1ncn(-c2ccc(N3CCN(c4ccc(OCC5COC(Cn6cncn6)(c6ccc(Cl)cc6Cl)O5)cc4)CC3)cc2)c1=O (stereo not drawn) [ITRACONAZOLE]	32	0.125 (≈ 0.177 µM)	>64	> 30	0.125 (≈ 0.177 µM)	0.03 (≈ 0.0425 µM)	16 (≈ 22.7 µM)	0.125 (≈ 0.177 µM)	> 30	> 30	0.03 (≈ 0.0425 µM)	0.03 (≈ 0.0425 µM)	0.125 (≈ 0.177 µM)	16	>64						
Nc1ccc(S(=O)(=O)Nc2ccnn2-c2ccccc2)cc1 [SULFAPHENAZOLE]																					inhibition at 10 min [17]: 84.5%
O=C(NC(Cn1ccnc1)C(=O)c1cccc(F)c1)c1ccc(-c2ccc(Cl)cc2)s1 (stereo not drawn)	16	0.25 (≈ 0.551 µM)	>64	26.5	0.5 (≈ 1.1 µM)	0.06 (≈ 0.132 µM)	25 (≈ 55.1 µM)	1 (≈ 2.2 µM)	> 30	4.81	0.125 (≈ 0.275 µM)	0.125 (≈ 0.275 µM)	0.25 (≈ 0.551 µM)	2	>64	2 (≈ 4.41 µM)	2 (≈ 4.41 µM)	1 (≈ 2.2 µM)	0.5 (≈ 1.1 µM)	2 (≈ 4.41 µM)	half-life [18]: 1.85 h; remaining at 2 h [19]: 47.1%; remaining at 1 h [22]: 73.4%; MIC [26]: 2 mg/L (≈ 4.41 µM)
OC(Cn1cncn1)(Cn1cncn1)c1ccc(F)cc1F [FLUCONAZOLE]	>64	4 (≈ 13.1 µM)	>64	> 30	2 (≈ 6.53 µM)	0.5 (≈ 1.63 µM)	> 64	4 (≈ 13.1 µM)	> 30	> 30	1 (≈ 3.27 µM)	0.5 (≈ 1.63 µM)	8 (≈ 26.1 µM)	32	>64	> 64	> 64	> 64	> 64	> 64	Activity [27]: 29.02%; Activity [28]: 34.42%; Activity [29]: 3.15%; Activity [30]: 4.21%; Activity [31]: 22.35%; MIC [26]: > 64 mg/L
Cc1ccc(C(=O)C(Cn2ccnc2)NC(=O)c2ccc(-c3ccc(Cl)cc3)s2)cc1 (stereo not drawn)	8	0.5 (≈ 1.11 µM)		19.1	0.5 (≈ 1.11 µM)	< 0.03	0.125 (≈ 0.278 µM)	0.25 (≈ 0.556 µM)	> 30	16.1	< 0.03	< 0.03	1 (≈ 2.22 µM)	1	>64	1 (≈ 2.22 µM)	0.5 (≈ 1.11 µM)	1 (≈ 2.22 µM)	1 (≈ 2.22 µM)	0.25 (≈ 0.556 µM)	Activity [32]: 31.02%; Activity [33]: 5.06%; half-life [18]: > 4.8 h; remaining at 2 h [19]: 89.5%; Activity [34]: 3.2%; remaining at 1 h [22]: 93.1%; Activity [35]: Dose-Dependent Effect; Activity [36]: Dose-Dependent Effect; Activity [37]: 8.64%; Activity [38]: 2 log10CFU/ml; MIC [26]: 1 mg/L (≈ 2.22 µM); Activity [39]: 42.91%
C[C@@H](c1ncncc1F)[C@](O)(Cn1cncn1)c1ccc(F)cc1F [VORICONAZOLE]	32	0.06 (≈ 0.172 µM)	>64	> 30	0.06 (≈ 0.172 µM)	0.06 (≈ 0.172 µM)	8 (≈ 22.9 µM)	0.125 (≈ 0.358 µM)	> 30	> 30	0.125 (≈ 0.358 µM)	0.06 (≈ 0.172 µM)	0.125 (≈ 0.358 µM)	16	>64						
